Our source for the IC50, MIC and Activity values is ChEMBL document CHEMBL4831482 (Eur J Med Chem, 2021).

≈ marks a conversion by molar mass, not a printed value. Calls of active or inactive are those of the source. The calls are words filed in the database; no cut-off is given here. Where a SMILES comes first, the peptide text is derived from it. The star is where a group is joined. Boc = CC(C)(C)OC(=O)*; NHBn = c1ccc(CN*)cc1

The test system of one series is Cryptococcus neoformans. The series can be described thus: Antifungal activity against Cryptococcus neoformans ATCC 90113 assessed as inhibition of fungal growth by CLSI method. It is filed as functional, organism-based.
In another series the test system is Aspergillus fumigatus. The experiment in a line: Antifungal activity against Aspergillus fumigatus ATCC 1022 assessed as inhibition of fungal growth by CLSI method. It is filed as functional, organism-based.
In the next series the test system is Klebsiella pneumoniae. The series can be described thus: Antibacterial activity against Klebsiella pneumoniae ATCC BAA1705 assessed as inhibition of bacterial growth by CLSI method. Format: functional, organism-based.
In a further series the test system is Vero. The experiment in a line: Cytotoxicity against African green monkey Vero cells assessed as reduction in cell viability incubated for 48 hrs by Neutral red assay. It is filed as cell-based. As to conditions: chlorocebus sabaeus. The method, boiled down: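 VERO monkey kidney cells seeded at 25,000 cells/well and incubated 24 h to confluency. Peptide added, then a further 48 h incubation. Viability read by neutral red uptake.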

The test system of another series is Candida albicans. The series can be described thus: Antifungal activity against Candida albicans ATCC 10231 assessed as inhibition of fungal growth by CLSI method. It is filed as functional, organism-based.
Another series deals with Pseudomonas aeruginosa. The experiment in a line: Antibacterial activity against Pseudomonas aeruginosa ATCC 27853 assessed as inhibition of bacterial growth by CLSI method. Format: functional, organism-based.
The subject of a further series is Enterococcus. The series can be described thus: Antibacterial activity against vancomycin resistant Enterococcus ATCC MP-1 assessed as inhibition of bacterial growth by CLSI method. Format: functional, organism-based.
Another series has as its system Escherichia coli. The series can be described thus: Antibacterial activity against Escherichia coli ATCC 35218 assessed as inhibition of bacterial growth by CLSI method. It is filed as functional, organism-based.
The test system of a further series is Staphylococcus aureus. The experiment in a line: Antibacterial activity against methicillin-resistant Staphylococcus aureus ATCC 33591 assessed as inhibition of bacterial growth by CLSI method. Format: functional, organism-based.

As to `Cl.Cl.N=C(N)NCCC[C@H](NC(=O)[C@H](Cc1c[nH]c2ccccc12)NC(=O)[C@@H](N)Cc1c[nH]c(-c2ccccc2)n1)C(=O)NCc1ccccc1`, the IC50 with Cryptococcus neoformans turned out to be 5.31 µg/mL. Further, the MIC with Cryptococcus neoformans amounted to 10 µg/mL. Moreover, the outcome in the series on Aspergillus fumigatus, with Klebsiella pneumoniae and with Candida albicans was inactive. Besides, in the series with Vero, the Activity was > 10 µg/mL.

`CCCCc1ccc(-c2nc(C[C@H](NC(=O)OC(C)(C)C)C(=O)N[C@@H](Cc3c[nH]c4ccccc34)C(=O)N[C@@H](CCCNC(=N)N)C(=O)OC)c[nH]2)cc1`: the concentration for half-maximal inhibition (IC50) with Pseudomonas aeruginosa is > 20 µg/mL; with Enterococcus, 7.82 µg/mL (≈ 10.5 µM); with Escherichia coli, 17.9 µg/mL (≈ 24 µM); in the series on Cryptococcus neoformans, 1.99 µg/mL (≈ 2.68 µM); in the series on Staphylococcus aureus it was 9.29 µg/mL (≈ 12.5 µM). Besides, the MIC is 20 µg/mL (≈ 26.9 µM) in the series with Enterococcus, > 20 µg/mL in the series with Escherichia coli, 2.5 µg/mL (≈ 3.36 µM) with Cryptococcus neoformans and 10 µg/mL (≈ 13.4 µM) in the series with Staphylococcus aureus. Besides, the result in the series on Aspergillus fumigatus, with Klebsiella pneumoniae and in the series with Candida albicans was inactive. Moreover, the Activity with Vero is > 10 µg/mL.

`Cc1ccc(-c2nc(C[C@H](NC(=O)OC(C)(C)C)C(=O)N[C@@H](Cc3c[nH]c4ccccc34)C(=O)N[C@@H](CCCNC(=N)N)C(=O)NCc3ccccc3)c[nH]2)cc1`: the IC50 is > 20 µg/mL in the series with Pseudomonas aeruginosa; > 20 µg/mL with Enterococcus; > 20 µg/mL with Escherichia coli; 4.34 µg/mL (≈ 5.59 µM) with Cryptococcus neoformans; 17.5 µg/mL (≈ 22.5 µM) in the series with Staphylococcus aureus. Also, the MIC stood at 5 µg/mL (≈ 6.44 µM) in the series with Cryptococcus neoformans and 20 µg/mL (≈ 25.7 µM) in the series with Staphylococcus aureus. In addition, the result in the series on Aspergillus fumigatus, in the series on Klebsiella pneumoniae and in the series on Candida albicans was inactive. For the same molecule, the Activity with Vero is > 10 µg/mL.

Consider `COC(=O)[C@H](CCCNC(=N)N)NC(=O)[C@H](Cc1c[nH]c2ccccc12)NC(=O)[C@@H](N)Cc1c[nH]c(-c2ccc(-c3ccccc3)cc2)n1.Cl.Cl`, for which the IC50 in the series with Pseudomonas aeruginosa was > 20 µg/mL; in the series on Enterococcus it was 13.2 µg/mL; with Escherichia coli it was > 20 µg/mL; in the series on Cryptococcus neoformans, 1.51 µg/mL; with Staphylococcus aureus it was 7.81 µg/mL. Besides, the results for the MIC in the series with Enterococcus, with Cryptococcus neoformans and in the series on Staphylococcus aureus were 20 µg/mL, 2.5 µg/mL and 10 µg/mL, respectively. In addition, the outcome in the series on Aspergillus fumigatus, with Klebsiella pneumoniae and in the series with Candida albicans was inactive. In addition, in the series on Vero, the Activity was > 10 µg/mL.

As to `COC(=O)[C@H](CCCNC(=N)N)NC(=O)[C@H](Cc1c[nH]c2ccccc12)NC(=O)[C@H](Cc1c[nH]c(-c2ccccc2)n1)NC(=O)OC(C)(C)C`, the IC50 with Cryptococcus neoformans is 8.85 µg/mL (≈ 12.9 µM). Also, the MIC in the series with Cryptococcus neoformans is > 20 µg/mL. The outcome with Aspergillus fumigatus, with Klebsiella pneumoniae and in the series with Candida albicans was inactive. Moreover, in the series on Vero, the Activity was > 10 µg/mL.

Take `CC(C)(C)OC(=O)N[C@@H](Cc1c[nH]cn1)C(=O)N[C@@H](Cc1c[nH]c2ccccc12)C(=O)N[C@@H](CCCNC(=N)N)C(=O)NCc1ccccc1` (Boc-His-Trp-Arg-NHBn): the IC50 with Cryptococcus neoformans is > 20 µg/mL. Besides, the result in the series with Aspergillus fumigatus, in the series with Klebsiella pneumoniae and with Candida albicans was inactive. Moreover, the Activity in the series with Vero is > 10 µg/mL.

On to `CCc1ccc(-c2nc(C[C@H](N)C(=O)N[C@@H](Cc3c[nH]c4ccccc34)C(=O)N[C@@H](CCCNC(=N)N)C(=O)OC)c[nH]2)cc1.Cl.Cl`, for which the 50% inhibitory concentration (IC50) with Pseudomonas aeruginosa is > 20 µg/mL; with Enterococcus, > 20 µg/mL; with Escherichia coli it was 17.4 µg/mL; with Cryptococcus neoformans, 1.85 µg/mL; with Staphylococcus aureus it was > 20 µg/mL. Besides, the MIC in the series on Escherichia coli is > 20 µg/mL; with Cryptococcus neoformans, 2.5 µg/mL. Moreover, the outcome with Aspergillus fumigatus, with Klebsiella pneumoniae and in the series on Candida albicans was inactive. Also, the Activity with Vero was > 10 µg/mL.

Regarding `CCCCc1ccc(-c2nc(C[C@H](N)C(=O)N[C@@H](Cc3c[nH]c4ccccc34)C(=O)N[C@@H](CCCNC(=N)N)C(=O)NCc3ccccc3)c[nH]2)cc1.Cl.Cl`, the IC50 in the series with Pseudomonas aeruginosa turned out to be 17.2 µg/mL; with Enterococcus, 9.99 µg/mL; with Escherichia coli, 16.3 µg/mL; in the series on Cryptococcus neoformans, 2.27 µg/mL; in the series with Staphylococcus aureus it was 4.46 µg/mL. Also, the MIC in the series with Pseudomonas aeruginosa is > 20 µg/mL; in the series on Enterococcus, 20 µg/mL; with Escherichia coli, > 20 µg/mL; in the series on Cryptococcus neoformans, 5 µg/mL; with Staphylococcus aureus, 10 µg/mL. For the same molecule, the outcome in the series with Aspergillus fumigatus, in the series with Klebsiella pneumoniae and in the series with Candida albicans was inactive. Moreover, in the series with Vero, the Activity was > 10 µg/mL.

Turning to `COC(=O)[C@H](CCCNC(=N)N)NC(=O)[C@H](Cc1c[nH]c2ccccc12)NC(=O)[C@H](Cc1c[nH]c(-c2ccc(C)cc2)n1)NC(=O)OC(C)(C)C`, the IC50 in the series on Cryptococcus neoformans amounted to 7.66 µg/mL (≈ 10.9 µM). Besides, the MIC in the series with Cryptococcus neoformans is > 20 µg/mL. Also, the result in the series with Aspergillus fumigatus, with Klebsiella pneumoniae and in the series on Candida albicans was inactive. In addition, in the series with Vero, the Activity was > 10 µg/mL.

As to `COC(=O)[C@H](CCCNC(=N)N)NC(=O)[C@H](Cc1c[nH]c2ccccc12)NC(=O)[C@@H](N)Cc1c[nH]cn1.Cl.Cl` (H-His-Trp-Arg-OMe), the half-maximal inhibitory concentration (IC50) with Cryptococcus neoformans was determined as 2.41 µg/mL. In addition, in the series with Cryptococcus neoformans, the MIC turned out to be 10 µg/mL. In addition, the outcome in the series on Aspergillus fumigatus, with Klebsiella pneumoniae and with Candida albicans was inactive. For the same molecule, in the series on Vero, the Activity is > 10 µg/mL.

Consider `Cc1ccc(-c2nc(C[C@H](N)C(=O)N[C@@H](Cc3c[nH]c4ccccc34)C(=O)N[C@@H](CCCNC(=N)N)C(=O)NCc3ccccc3)c[nH]2)cc1.Cl.Cl`, for which, in the series with Cryptococcus neoformans, the IC50 worked out at 3.36 µg/mL. Also, in the series on Cryptococcus neoformans, the MIC was 5 µg/mL. The result with Aspergillus fumigatus, in the series on Klebsiella pneumoniae and in the series on Candida albicans was inactive. For the same molecule, in the series on Vero, the Activity is > 10 µg/mL.

For the molecule `Cl.Cl.N=C(N)NCCC[C@H](NC(=O)[C@H](Cc1c[nH]c2ccccc12)NC(=O)[C@@H](N)Cc1c[nH]cn1)C(=O)NCc1ccccc1` (H-His-Trp-Arg-NHBn), the IC50 with Cryptococcus neoformans was determined as 4.92 µg/mL. In addition, in the series with Cryptococcus neoformans, the MIC was found to be 10 µg/mL. The result in the series on Aspergillus fumigatus, in the series on Klebsiella pneumoniae and in the series on Candida albicans was inactive. The Activity with Vero is > 10 µg/mL.

In the case of `CCc1ccc(-c2nc(C[C@H](NC(=O)OC(C)(C)C)C(=O)N[C@@H](Cc3c[nH]c4ccccc34)C(=O)N[C@@H](CCCNC(=N)N)C(=O)OC)c[nH]2)cc1`, in the series with Cryptococcus neoformans, the IC50 came to 9.66 µg/mL (≈ 13.5 µM). Also, the MIC in the series on Cryptococcus neoformans is > 20 µg/mL. Further, the result with Aspergillus fumigatus, with Klebsiella pneumoniae and with Candida albicans was inactive. Also, in the series on Vero, the Activity is > 10 µg/mL.

Regarding `COC(=O)[C@H](CCCNC(=N)N)NC(=O)[C@H](Cc1c[nH]c2ccccc12)NC(=O)[C@@H](N)Cc1c[nH]c(-c2ccccc2)n1.Cl.Cl`, the IC50 with Cryptococcus neoformans was determined as 9.23 µg/mL. Moreover, in the series with Cryptococcus neoformans, the minimal inhibitory concentration (MIC) was > 20 µg/mL. The result with Aspergillus fumigatus, in the series on Klebsiella pneumoniae and in the series with Candida albicans was inactive. Moreover, the Activity with Vero is > 10 µg/mL.

Consider `COC(=O)[C@H](CCCNC(=N)N)NC(=O)[C@H](Cc1c[nH]c2ccccc12)NC(=O)[C@H](Cc1c[nH]c(-c2ccc(-c3ccccc3)cc2)n1)NC(=O)OC(C)(C)C`, for which the concentration for half-maximal inhibition (IC50) in the series with Pseudomonas aeruginosa was > 20 µg/mL; with Escherichia coli, > 20 µg/mL; in the series on Cryptococcus neoformans, 8.06 µg/mL (≈ 10.6 µM); with Staphylococcus aureus, 16.3 µg/mL (≈ 21.3 µM). In addition, the MIC in the series with Cryptococcus neoformans and in the series on Staphylococcus aureus was > 20 µg/mL throughout. In addition, the outcome in the series on Aspergillus fumigatus, in the series on Klebsiella pneumoniae and in the series with Candida albicans was inactive. Besides, the Activity with Vero was > 10 µg/mL.

`CC(C)(C)OC(=O)N[C@@H](Cc1c[nH]c(-c2ccccc2)n1)C(=O)N[C@@H](Cc1c[nH]c2ccccc12)C(=O)N[C@@H](CCCNC(=N)N)C(=O)NCc1ccccc1`: in the series with Cryptococcus neoformans, the IC50 came to 7.93 µg/mL (≈ 10.4 µM). Besides, in the series with Cryptococcus neoformans, the MIC was > 20 µg/mL. The outcome in the series with Aspergillus fumigatus, with Klebsiella pneumoniae and in the series on Candida albicans was inactive. Besides, the Activity in the series on Vero is > 10 µg/mL.

`COC(=O)[C@H](CCCNC(=N)N)NC(=O)[C@H](Cc1c[nH]c2ccccc12)NC(=O)[C@@H](N)Cc1c[nH]c(-c2ccc(C)cc2)n1.Cl.Cl`: in the series on Cryptococcus neoformans, the IC50 stood at 8.98 µg/mL. For the same molecule, the MIC with Cryptococcus neoformans is > 20 µg/mL. For the same molecule, the outcome in the series on Aspergillus fumigatus, in the series with Klebsiella pneumoniae and in the series with Candida albicans was inactive. Moreover, in the series on Vero, the Activity is > 10 µg/mL.

In the case of `C[C@@H]1[C@H](O)[C@@H](C)/C=C/C=C/C=C/C=C/C=C/C=C/C=C/[C@H](O[C@@H]2O[C@H](C)[C@@H](O)[C@H](N)[C@@H]2O)C[C@@H]2O[C@](O)(C[C@@H](O)C[C@@H](O)[C@H](O)CC[C@@H](O)C[C@@H](O)CC(=O)O[C@H]1C)C[C@H](O)[C@H]2C(=O)O` [AMPHOTERICIN B], in the series on Cryptococcus neoformans, the minimum inhibitory concentration (MIC) is 1.25 µg/mL (≈ 1.35 µM).

A word on the IC50: it is the concentration at which inhibition is half-maximal. By MIC is commonly meant the lowest concentration found to suppress growth.
